Series [1] has as its system Mus musculus. Kind of series: Antagonism of pentylenetetrazole-induced convulsion in mice by oral administration. The format is functional. Put shortly:
(§1)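 Compounds given orally as an aqueous arabic gum suspension to groups of five mice; 60 min after dosing, pentylenetetrazole 125 mg/kg given subcutaneously. Animals observed 2 h for convulsion and death; dose protecting 50% (ED50) estimated graphically.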

A short description of series [2]: Acute toxicity of compound expressed as LD50 was measured in mice after oral administration. The series is classed as organism-based. As to conditions: mouse, in vivo. Put shortly: (§2)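 Mice dosed orally as a suspension in aqueous arabic gum, groups of one to three animals; acute toxicity judged on day 7 after dosing. Values for the three reference benzodiazepines derived by the probit method.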

In series [3] the test system is Mus musculus. Kind of series: Muscle relaxation activity using the rotarod performance test in mice by oral administration. The series is classed as functional. Put shortly: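 Groups of five mice dosed orally with compound suspended in aqueous arabic gum. At 60 min post-dose each mouse placed on a 3 cm diameter wooden rod turning at 5 rpm; falls within 2 min counted. ED50 estimated graphically.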

A short description of series [4]: Acute toxicity expressed as LD50 in mice after oral administration. The format is organism-based. As to conditions: mouse, in vivo. The method, boiled down:
as §2

For series [5], the system named is Mus musculus. Nature of the series: Compound was tested for antagonism of pentylenetetrazole-induced convulsion in mice by oral administration. The format is functional. The method, boiled down: as §1

In general, ED50 refers to the dose at which the effect has come halfway, by size or by number of responders. A lower ED50 goes with an effect at a small dose. A word on the LD50: it is the dose expected to kill half of the subjects tested. Consider `CCCCCCCCCCCCCCCC(=O)NCC(=O)N(C)c1ccc(Cl)cc1C(=O)c1ccccc1Cl`, for which the ED50 with Mus musculus [1] and in the series with Mus musculus [3] was over 100 mg/kg throughout. This molecule gave an LD50 in series [2] of over 1000 mg/kg.

Regarding `CN(C)CC(=O)NCC(=O)N(C)c1ccc(Cl)cc1C(=O)c1ccccc1Cl`, the ED50 is 2.6 mg/kg with Mus musculus [1] and 26 mg/kg in the series on Mus musculus [3]. In series [4], this molecule registered an LD50 of over 1000 mg/kg.

Take `CN(C(=O)CNC(=O)CN1CCC(O)(c2ccc(Cl)cc2)CC1)c1ccc(Cl)cc1C(=O)c1ccccc1Cl`: the ED50 in the series on Mus musculus [1] was 27 mg/kg; in the series with Mus musculus [3], over 100 mg/kg. For the same molecule, the LD50 in series [4] is over 1000 mg/kg.

For the molecule `CCC(=O)NCC(=O)N(C)c1ccc(Cl)cc1C(=O)c1ccccc1Cl`, the ED50 with Mus musculus [1] was 1.4 mg/kg; with Mus musculus [3], 36 mg/kg. Besides, the LD50 in series [4] is over 1000 mg/kg.

Take `CN(C(=O)CNC(=O)CN)c1ccc(Cl)cc1C(=O)c1ccccc1Cl` [LORZAFONE ANHYDROUS]: the ED50 in the series with Mus musculus [1] came out at 0.58 mg/kg; in the series with Mus musculus [3], 27.7 mg/kg. This molecule returned an LD50 in series [4] of over 1000 mg/kg.

In the series on Mus musculus [5], `CNCC(=O)NCC(=O)N(C)c1ccc(Cl)cc1C(=O)c1ccccc1Cl` showed an ED50 of 1.55 mg/kg. In series [4], the LD50 was over 1000 mg/kg.

On to `CCCCC(=O)NCC(=O)N(C)c1ccc(Cl)cc1C(=O)c1ccccc1Cl`, for which the values for the ED50 in the series with Mus musculus [1] and in the series on Mus musculus [3] were 1.3 mg/kg and 90 mg/kg, respectively. For the same molecule, the LD50 in series [4] was over 1000 mg/kg.

Take `CC(=O)NCC(=O)Nc1ccc(Cl)cc1C(=O)c1ccccc1`: the figures for the ED50 in the series on Mus musculus [1] and in the series with Mus musculus [3] were 37 mg/kg and over 100 mg/kg, respectively. This molecule came in with an LD50 in series [4] of over 1000 mg/kg.

Regarding `CNC1=Nc2ccc(Cl)cc2C(c2ccccc2)=[N+]([O-])C1` [CHLORDIAZEPOXIDE], the LD50 in series [4] turned out to be 1080 mg/kg.

For the molecule `CCN(CC)CC(=O)NCC(=O)N(C)c1ccc(Cl)cc1C(=O)c1ccccc1Cl`, the ED50 worked out at 2.2 mg/kg in the series on Mus musculus [1] and 34 mg/kg in the series on Mus musculus [3]. The same molecule yielded an LD50 in series [4] of over 1000 mg/kg.

For `CN(C(=O)CNC(=O)CN1CCCCC1)c1ccc(Cl)cc1C(=O)c1ccccc1Cl`, the ED50 is 7.5 mg/kg with Mus musculus [1] and over 100 mg/kg in the series on Mus musculus [3]. This molecule also gave an LD50 in series [4] of over 1000 mg/kg.

Regarding `CN(C(=O)CNC(=O)CN1CCN(c2ccccc2)CC1)c1ccc(Cl)cc1C(=O)c1ccccc1Cl`, the ED50 is 75 mg/kg in the series with Mus musculus [1] and over 100 mg/kg in the series on Mus musculus [3]. For the same molecule, in series [4], the LD50 was over 1000 mg/kg.

`CCCCCCC(=O)NCC(=O)N(C)c1ccc(Cl)cc1C(=O)c1ccccc1Cl`: the ED50 in the series on Mus musculus [1] is 1.9 mg/kg; in the series with Mus musculus [3], 70 mg/kg. In series [4], this molecule returned an LD50 of over 1000 mg/kg.

In the case of `CN(C(=O)CNC(=O)CN1CCOCC1)c1ccc(Cl)cc1C(=O)c1ccccc1Cl`, the values for the ED50 with Mus musculus [1] and in the series with Mus musculus [3] were 14 mg/kg and over 100 mg/kg, respectively. The same molecule displayed an LD50 in series [4] of over 1000 mg/kg.

As for `CC(=O)NCC(=O)N(C)c1ccc(Cl)cc1C(=O)c1ccccc1Cl`, the ED50 turned out to be 2.3 mg/kg in the series on Mus musculus [1] and 58 mg/kg in the series with Mus musculus [3]. Moreover, the LD50 in series [4] was over 1000 mg/kg.

As to `CN(C(=O)CNC(=O)c1ccccc1)c1ccc(Cl)cc1C(=O)c1ccccc1Cl`, the ED50 in the series with Mus musculus [1] was 2.9 mg/kg; with Mus musculus [3] it was over 100 mg/kg. The same molecule showed an LD50 in series [4] of over 1000 mg/kg.

As for `NC(C(=O)NCC(=O)Nc1ccc(Cl)cc1C(=O)c1ccccc1)c1ccccc1` (stereo not given), the ED50 is 28 mg/kg in the series on Mus musculus [1] and over 100 mg/kg in the series on Mus musculus [3]. In series [4], this molecule showed an LD50 of over 1000 mg/kg.

In the case of `CC(C)NCC(=O)NCC(=O)N(C)c1ccc(Cl)cc1C(=O)c1ccccc1Cl`, the ED50 in the series with Mus musculus [1] amounted to 1 mg/kg; in the series on Mus musculus [3] it was 13 mg/kg. The LD50 in series [4] came out at 750 mg/kg.

Regarding `NCC(=O)NCC(=O)Nc1ccc([N+](=O)[O-])cc1C(=O)c1ccccc1Cl`, the ED50 was determined as 2.64 mg/kg in the series with Mus musculus [1] and 63.9 mg/kg with Mus musculus [3]. Moreover, in series [2], the LD50 was found to be 750 mg/kg.

`CC(NC(=O)CN)C(=O)N(C)c1ccc(Cl)cc1C(=O)c1ccccc1Cl` (stereo not given): the values for the ED50 in the series on Mus musculus [1] and with Mus musculus [3] were 0.47 mg/kg and 8.5 mg/kg, respectively. The LD50 in series [4] was determined as 750 mg/kg.

Consider `O=C1CN=C(c2ccccc2)c2cc([N+](=O)[O-])ccc2N1` [NITRAZEPAM], for which the ED50 amounted to 0.23 mg/kg in the series on Mus musculus [1] and 4.25 mg/kg in the series with Mus musculus [3].

For the molecule `CCCC(=O)NCC(=O)N(C)c1ccc(Cl)cc1C(=O)c1ccccc1Cl`, the ED50 with Mus musculus [1] stood at 0.98 mg/kg; in the series with Mus musculus [3] it was 55.2 mg/kg. Further, in series [4], the LD50 was over 1000 mg/kg.

For `NCC(=O)NCC(=O)Nc1ccc([N+](=O)[O-])cc1C(=O)c1ccccc1`, the figures for the ED50 in the series with Mus musculus [1] and in the series on Mus musculus [3] were 4.82 mg/kg and 24.8 mg/kg, respectively. The molecule also yielded an LD50 in series [4] of over 1000 mg/kg.

Turning to `CC(=O)NCC(=O)Nc1ccc(Cl)cc1C(=O)c1ccccc1Cl`, the 50% effective dose (ED50) in the series with Mus musculus [1] and in the series with Mus musculus [3] was over 100 mg/kg in each case. Further, the LD50 in series [4] was over 1000 mg/kg.

With `CC(C)C(=O)NCC(=O)N(C)c1ccc(Cl)cc1C(=O)c1ccccc1Cl`, the ED50 in the series on Mus musculus [1] is 6 mg/kg; in the series on Mus musculus [3], over 100 mg/kg. This molecule showed an LD50 in series [4] of over 1000 mg/kg.

Regarding `CN(C(=O)CNC(=O)Cc1ccccc1)c1ccc(Cl)cc1C(=O)c1ccccc1Cl`, the ED50 in the series on Mus musculus [1] was 35 mg/kg; with Mus musculus [3], over 100 mg/kg. The molecule also returned an LD50 in series [4] of over 1000 mg/kg.

With `CCCCCC(=O)NCC(=O)N(C)c1ccc(Cl)cc1C(=O)c1ccccc1Cl`, the ED50 turned out to be 1.9 mg/kg in the series with Mus musculus [1] and 90 mg/kg in the series with Mus musculus [3]. For the same molecule, in series [4], the LD50 was over 1000 mg/kg.

Consider `CN(C(=O)CNC(=O)CN)c1ccc([N+](=O)[O-])cc1C(=O)c1ccccc1Cl`, for which the results for the ED50 with Mus musculus [5] and with Mus musculus [3] were 0.32 mg/kg and 10 mg/kg, respectively.

With `CN(C(=O)CNC(=O)CNCCc1ccccc1)c1ccc(Cl)cc1C(=O)c1ccccc1Cl`, the ED50 in the series with Mus musculus [1] is 1.6 mg/kg; in the series with Mus musculus [3], 86 mg/kg. Further, the LD50 in series [4] is over 1000 mg/kg.

Consider `CN1CCN(CC(=O)NCC(=O)N(C)c2ccc(Cl)cc2C(=O)c2ccccc2Cl)CC1`, for which the ED50 in the series on Mus musculus [1] is 59 mg/kg; in the series with Mus musculus [3], over 100 mg/kg. In series [4], the LD50 is over 1000 mg/kg.

Regarding `CN(C(=O)CNC(=O)c1ccccc1)c1ccc(Cl)cc1C(=O)c1ccccc1`, the figures for the ED50 with Mus musculus [1] and in the series with Mus musculus [3] were 7.6 mg/kg and over 100 mg/kg, respectively. In series [4], this molecule had an LD50 of over 1000 mg/kg.

In the case of `CN(C(=O)CNC(=O)CN)c1ccc([N+](=O)[O-])cc1C(=O)c1ccccc1`, the ED50 in the series on Mus musculus [5] amounted to 0.28 mg/kg; in the series with Mus musculus [3], 2.94 mg/kg.

For the origin of these results see ChEMBL document CHEMBL1121711, “Novel peptidoaminobenzophenones, terminal N-substituted peptidoaminobenzophenones, and N-(acylglycyl)aminobenzophenones as open-ring derivatives of benzodiazepines” (J Med Chem, 1981).
